Data set [1] has as its system Rift Valley fever virus. The experiment in a line: In vitro antiviral activity was tested against rift valley fever virus(RVF) virus. The class given is functional. Conditions: read-out: ED50 (the source's name).
Data set [2] relates to Venezuelan equine encephalitis virus. As to the kind of experiment: In vitro antiviral activity was tested against venezuelan equine encephalomyelitis (VEE) virus. The class given is functional. Conditions: read-out: ED50 (the source's name).
The test system of data set [3] is Vaccinia virus. As to the kind of experiment: In vitro antiviral activity was tested against vaccinia virus(VV) virus. The class given is functional. To be noted: Orthopoxvirus vaccinia; read-out: ED50 (the source's name).
A further data set has as its system Vero. The experiment in a line: Maximum tolerated concentration (MTC) was evaluated in vero cells. The class given is functional, Chlorocebus sabaeus. The gist of the method:
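Confluent, uninfected Vero monolayers were given compound in seven 0.5-log steps, final 5 × 10⁻⁶ to 5 × 10⁻³ M, one well per concentration, for 72 h at 37 °C in 5% CO2. Wells were checked by microscope for changes in morphology or monolayer density (lysis, rounding, detachment). The MTC is the lowest concentration giving visible cytotoxicity.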

Data set [4] relates to Human alphaherpesvirus 2. The experiment in a line: In vitro antiviral activity was tested against herpes simplex virus type 2 (HSV-2). The class given is functional. Conditions: read-out: ED50 (the source's name). The gist of the method: (§1)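 Vero cell monolayers, grown 24 h at 37 °C in 5% CO2 to confluency, were infected with HSV-2 (strain 333) at 100 TCID50 per well. After 30-min adsorption at 37 °C, compound was added in seven 0.5-log steps, final 5 × 10⁻⁶ to 5 × 10⁻³ M, in duplicate wells. After 72 h at 37 °C, the ED50 was taken as 50% inhibition of viral CPE versus untreated controls.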

The test system of data set [5] is Venezuelan equine encephalomyelitis virus (VEE). The experiment in a line: Therapeutic index against Venezuelan equine encephalomyelitis virus (VEE). To be noted: Venezuelan equine encephalitis virus; read-out: Therapeutic index.
Data set [6] relates to Human respirovirus 3. The experiment in a line: In vitro antiviral activity was tested against parainfluenza type 3 (para3) virus. The class given is functional, para influenza virus. To be noted: read-out: ED50 (the source's name).
Data set [7] relates to Mus musculus. As to the kind of experiment: The maximum tolerated dose was evaluated in mice and is expressed as mg/kg of body weight. The class given is functional.
Data set [8] has as its system Rift Valley fever virus. The experiment in a line: (§2) Therapeutic index against Rift valley fever virus. The class given is organism-based. Conditions: in vivo, read-out: Therapeutic index.
The test system of data set [9] is Human alphaherpesvirus 2. As to the kind of experiment: In vitro antiviral activity was tested against herpes simplex type 2 (HSV-2). The class given is functional. Conditions: read-out: ED50 (the source's name). The gist of the method: as §1
Data set [10] deals with Mus musculus. As to the kind of experiment: The maximum tolerated dose was evaluated in mice and expressed in terms of mg/kg of body weight. The class given is functional.
The subject of data set [11] is Human alphaherpesvirus 2. The experiment in a line: In vitro antiviral activity was tested against herpes simplex type 2 (HSV-2) virus. The class given is functional. To be noted: read-out: ED50 (the source's name).
In data set [12] the test system is Vaccinia virus. As to the kind of experiment: In vitro antiviral activity was tested against vaccinia virus(VV). To be noted: Orthopoxvirus vaccinia; read-out: ED50 (the source's name). The class given is functional.
Data set [13] deals with Human respirovirus 3. The experiment in a line: In vitro against parainfluenza type 3 (para3) virus. The class given is functional, para influenza virus. Conditions: read-out: ED50 (the source's name).
The test system of data set [14] is Venezuelan equine encephalomyelitis virus (VEE). The experiment in a line: Therapeutic index against Venezuelan equine encephalomyelitis virus. The class given is organism-based. Conditions: venezuelan equine encephalitis virus, in vivo; read-out: Therapeutic index.
In data set [15] the test system is Human respirovirus 3. As to the kind of experiment: In vitro antiviral activity was tested against parainfluenza virus type 3 (para3) virus. The class given is functional, para influenza virus. To be noted: read-out: ED50 (the source's name).
For data set [16], the system named is Mus musculus. As to the kind of experiment: The maximum tolerated dose was evaluated in mice expressed in terms of mg/kg of body weight. The class given is functional.
Data set [17] deals with Mus musculus. As to the kind of experiment: The maximum tolerated dose was evaluated in mice (mg/kg of body weight). The class given is functional.
For data set [18], the system named is Rift Valley fever virus. The description is as §2. To be noted: read-out: Therapeutic index.

A value given as a limit tells only on which side of the number the result lay.

`CSc1c(C(N)=O)ncn1C1O[C@H](CO)[C@@H](O)[C@H]1O` (stereo partly drawn): the EC50 was 1800 µM with Rift Valley fever virus [1]; greater than 1700 µM in data set [2]; 280 µM with Vaccinia virus [3]; 4100 µM in the data set on Human alphaherpesvirus 2 [4]; 730 µM in the data set with Human respirovirus 3 [6]. Further, the MTC with Vero was 1.6 mM; in the data set with Mus musculus [7], greater than 100 mg/kg. Besides, the selectivity ratio was determined as 0.9 in [5] and 1.2 in the data set with Rift Valley fever virus [8].
For the compound `NC(=O)c1ncn(C2O[C@H](CO)[C@@H](O)[C@H]2O)c1SCc1ccccc1` (stereo partly drawn), the EC50 with Rift Valley fever virus [1] is 1000 µM; in [2], 1000 µM; in the data set on Vaccinia virus [3], 230 µM; in the data set with Human alphaherpesvirus 2 [9], greater than 5000 µM; in the data set on Human respirovirus 3 [6], 4400 µM. In addition, the results for the MTC with Vero and in the data set with Mus musculus [10] were greater than 5 mM and greater than 146 mg/kg, respectively. Moreover, the selectivity ratio in the data set with Rift Valley fever virus [8] came out at 1.9.
Regarding `Cc1c(C(N)=O)ncn1C1O[C@H](CO)[C@@H](O)[C@H]1O` (stereo partly drawn), the EC50 in the data set on Rift Valley fever virus [1] amounted to 1800 µM; in the data set with Human alphaherpesvirus 2 [11], 4000 µM; in the data set with Vaccinia virus [3], 1400 µM; with Human respirovirus 3 [6] it was 500 µM. Moreover, in the data set on Vero, the MTC came to 1.6 mM.
As to `NC(=O)c1ncn(C2O[C@H](CO)[C@@H](O)[C@H]2O)c1S` (stereo partly drawn), the EC50 was greater than 2000 µM in the data set with Rift Valley fever virus [1]; greater than 2000 µM in [2]; greater than 5000 µM in the data set with Human alphaherpesvirus 2 [9]; 5000 µM in the data set with Human respirovirus 3 [6]; 3800 µM with Vaccinia virus [12]. The MTC with Vero was greater than 5 mM; in the data set with Mus musculus [10] it was greater than 110 mg/kg. Besides, the selectivity ratio in the data set on Rift Valley fever virus [8] was 1.1.
With `CS(=O)(=O)c1c(C(N)=O)ncn1C1O[C@H](CO)[C@@H](O)[C@H]1O` (stereo partly drawn), the EC50 in the data set with Rift Valley fever virus [1] was 8.7 µM; in data set [2], 650 µM; with Human alphaherpesvirus 2 [11], 5000 µM; with Human respirovirus 3 [13], greater than 5000 µM; with Vaccinia virus [12], greater than 5000 µM. The MTC in the data set on Vero is greater than 5 mM; in the data set on Mus musculus [10], greater than 400 mg/kg. Further, the selectivity ratio in the data set on Rift Valley fever virus [8] is 2.8; in data set [14], 1.4.
In the case of `CCSc1c(C(N)=O)ncn1C1O[C@H](CO)[C@@H](O)[C@H]1O` (stereo partly drawn), the EC50 in the data set on Rift Valley fever virus [1] was greater than 2000 µM; in data set [2], greater than 2000 µM; in the data set on Vaccinia virus [3] it was 2600 µM; in the data set with Human alphaherpesvirus 2 [4] it was greater than 5000 µM; in the data set on Human respirovirus 3 [15], greater than 5000 µM. Also, the MTC with Vero was greater than 5 mM; with Mus musculus [16], greater than 121 mg/kg. Moreover, the selectivity ratio in the data set on Rift Valley fever virus [8] was 1.4.
As for `CCS(=O)(=O)c1c(C(N)=O)ncn1C1O[C@H](CO)[C@@H](O)[C@H]1O` (stereo partly drawn), the EC50 was greater than 2000 µM with Rift Valley fever virus [1]; greater than 2000 µM in [2]; greater than 5000 µM with Human alphaherpesvirus 2 [9]; greater than 5000 µM in the data set with Human respirovirus 3 [6]; 3500 µM with Vaccinia virus [12]. Also, the figures for the MTC in the data set on Vero and in the data set on Mus musculus [10] were greater than 5 mM and greater than 134 mg/kg, respectively. The selectivity ratio in the data set on Rift Valley fever virus [8] is 1.21.
For `NC(=O)c1ncn([C@@H]2O[C@H](CO)[C@@H](O)[C@H]2O)n1` [RIBAVIRIN], the MTC in the data set on Mus musculus [17] is greater than 100 mg/kg. Further, the selectivity ratio in the data set on Rift Valley fever virus [18] came out at 4; in data set [14], 1.5.

These data come from ChEMBL document CHEMBL1123027, “Synthesis and biological activity of 5-thiobredinin and certain related 5-substituted imidazole-4-carboxamide ribonucleosides” (J Med Chem, 1985).
